For 37 variants, yeast fitness results are on record in the RNAGym collection of RNA variant scans (doi:10.1126/science.aae0568).

B1: tRNA (parent)
chain: GUUCCGUUGGCGUAAUGGUAACGCGUCUCCCUCCUAAGGAGAAGACUGCGGGUUCGAGUCCCGUACGGAACG

Variants at the floor of the assay were thinned out.

The variants in this series derive from B1. In words: yeast fitness relative to wild type (ratio to wild type); higher = fitter; tRNA-Arg(CCU), competitive growth, 37 C, YPD. The method, boiled down: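 Start and end populations of a pooled competition were compared by 100-nucleotide paired-end sequencing of gene amplicons. The Saccharomyces cerevisiae strains carried tRNA-Arg(CCU) gene variants at the native genomic locus, synthesised with a 3% per-site mutation rate at 69 sites, and competed in YPD at 37°C for 24 hours in six parallel replicates. Darwinian fitness relative to wild type was based on the change in genotype frequencies. Genotypes required ≥ 100 starting reads, and estimates < 0.5 were set to 0.5.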
For the variant GUUCCGUUGGCGUAAGGGUAACGCGUCUCCCUCCUAAGGAGAAGACUACGGGUUCGAGUCCCGUACGAAACG [U16G G48A G68A], the yeast fitness turned out to be 1.09. For the variant GUUUCGUUGGCGUAAUGGUAACGCGUCUCCCUCCUGAGGAGAACACUGUGGGUUCGAGUCCCGUACGGAACG [C4U A36G G44C C49U], the yeast fitness came to 0.631. Turning to GUCCCGUGGGCGUAAUGGUAACGCGUCUCCCAGCUAAGGAGAAGACUGCGGGUUCGAGUCCUGUACGGAACG [U3C U8G U32A C33G C62U], the yeast fitness was at most 0.5. With GAUCCGUUGGCGUAAUGGUCACGCGUCUCCCUCCUAAGGAGAAGACUGCGGGUUCGAGUCCCGUACGGAACG [U2A A20C], the yeast fitness is 0.928. For GUUCCGUUGGCGUAAUGGCAGCGCGGCUCCCUCCUAAGCAGAAGAAUGCGGGUUCGAGUCCCGUACGGACCG [U19C A21G U26G G39C C46A A70C], the yeast fitness was at most 0.5. GUUCCGUUGGCGUGAUGGUAACGCGUCUCCCUCCUAACGAGAAGACUGCGGGUUCGGGUCCCGUACGGAGCG [A14G G38C A57G A70G]: the yeast fitness was at most 0.5. The result for GUUCCGUUGGCGUACUGGUAACGCGUAUCCCUUAUAAGGAGAAGACUGCGGGUUCGAGUCUCGUACGGAACG [A15C C27A C33U C34A C61U] reads 0.509; that for GUUCCGUUGGCGUAGUGGUAACGCGUCUCCCCCCUAAGGAGAAGACUGCGGGUUCGAGUCCCGUACGGAACG [A15G U32C], 0.983. The result for GUUCCGUUGGCGUAAUGGUAACGCGUCUCCCUCUUAAGGAGAAGACUGCGGGUUCGAGUCCCGUACGGUCCG [C34U A69U A70C] reads 0.541. Take GUUCCGUUGGCGUAUUGGUAACGCGUCUCCCUCGUAAGGAGAAGACUGCGGGUUUGAGUCCCGUACGGCACG [A15U C34G C55U A69C]: the yeast fitness is at most 0.5. For the variant GUUCCAUUGGCGUAAUGGUAACGCGUCUCCCUCCUAAGGAGAAGACUGGGGGUUCGAGUCUCGUACGGGACG [G6A C49G C61U A69G], the yeast fitness was at most 0.5.

As to GUUCCGUUGGCGUAAUGGUAACGCGUCUCCCUUCUAAGGAGAAGACUGCGGGUUCGAGUCCCGUACGAAACG [C33U G68A], the yeast fitness amounted to 0.679. With GCUGCCUUGGCGUAAUGAUAACGUGUAUCCCUCCCAAGGAAAAGACCGCGGGUUCGAGUCCCGUACGGAACG [U2C C4G G6C G18A C24U C27A U35C G41A U47C], the yeast fitness was at most 0.5. Regarding GCUCCGUUGGCGUAAUGGUAAAGCGUCUACCUCCUAAGGAGAAGACUGCGGGUUUGAGUCACGUACGGAACG [U2C C22A C29A C55U C61A], the yeast fitness was at most 0.5.

As for GUUCCGUUGGCGUAAUGGUAAGGGGUGUCCCUCCUAAGGAGAAGACUGCGGGUUCGAGUCCCGUACGGAACG [C22G C24G C27G], the yeast fitness was 0.766. To GUUCCCUUGGCGUAAUGGUAAAGCGUCUCCGUCCUAAGGAGAAGACUGCGGGUUCGAGUCCCGUACGGAACG [G6C C22A C31G] belongs at most 0.5. The result for GUUCCGUUGGCGUAAAGGUAACGCGUCUCCCUCCUAAGGAGAAGACUGCGGGUUCGCGUCCCGUAUGGCACG [U16A A57C C66U A69C] reads at most 0.5; that for GUUCCGUUGGCGUCAUGGUAGCGCGUCUACCUCUUAAGGAGAAGACUGCGGGUUCGAGUCCCGUACGGAACG [A14C A21G C29A C34U], 0.612. Turning to GUUCCGUUGGCGUAAUGGUAACGCGUCUCCCUCCUAAGGAGAAGACUGCGAGUUCGAGUCCCGUAUGGAACG [G51A C66U], the yeast fitness is 0.82.

Consider GUCCCGUUGGCGUAAUGGUAGCGCGUCUCCCUCCUAAAGAGAAGACUGCGGGUUCAAGUCCCGUACGGAACG [U3C A21G G38A G56A], for which the yeast fitness was at most 0.5. Consider GUUCCAUUGGCGUACUGGUAACGCGUCUCCCUUCUAAGCAGAAGACUGCGGGUUCGAGUCCGGUACGCAACG [G6A A15C C33U G39C C62G G68C], for which the yeast fitness was at most 0.5. For the variant GUUCCGUUCGCGUAAUGGUAACGCGUCUCCCUCCUAAGGAGAAGACUGCGCGUUCGAGUCCGGUACGGAACG [G9C G51C C62G], the yeast fitness is at most 0.5.

As for GUUCCGUUGGCGUAAUGGUAACGCGUCUCCCUCCUAAAGAGAAGACUGCGGGUUCGAGUCCUGUACGGAACG [G38A C62U], the yeast fitness turned out to be 0.961. With GUUCCAUUGGCGUAAUGGUAACGCGUCUCCAUCCUAAGGAGAAGACUGCGGGUUCGAGUCCCGUACGAAACG [G6A C31A G68A], the yeast fitness is at most 0.5. For the variant GUUCCGUUGGCGUAAUGGUAACGCGUCUCCCUCGUAAGAAGAAGACUGCGGGUUCGAGUCCCGUACGGACCG [C34G G39A A70C], the yeast fitness is at most 0.5. The result for GUUCCGUUGGAGUAAUGGUAACGCGUCUCCCUCCUAAGGAGAAGACUGCGGGUUCGAGUCCGGUACGGUACG [C11A C62G A69U] reads at most 0.5; that for GUUCCGUUGGUGUAAUGGUUACGCGUCUCCCUCCUAAGAACAAGAAUGCGGGUUCGAGUCCCGUACGAAACG [C11U A20U G39A G41C C46A G68A], at most 0.5; that for GUUCCGUUAGCGUAAUGGUAACGCGUCUCUCUCCUAAGGAGAAGACUGUGGGUUCGAGUCCCGAACGGAACG [G9A C30U C49U U64A], at most 0.5. As to GUUCCGUUGGCGUAAUAGUAACGCGUCUCCCUCCUAAGGACAAGAAUGCGGGUUCGAGUCCCGUACGGAACG [G17A G41C C46A], the yeast fitness turned out to be 0.68.

On to GUUCUGUUGGCGUAACGGUAACGCGUCUACCUCCUAAGGAGAAGACUGCGGGUUCGAGUCCCGUACGGAACG [C5U U16C C29A], for which the yeast fitness amounted to 0.522.

As for GUUCCGUAGGCAUAAUGGUAACGCGUCUCCCUCCUAAGGAGAAGCCUGCGGGUUCGAGUCCCGUACGGAACG [U8A G12A A45C], the yeast fitness was at most 0.5.

For the variant GUUCGGUUGGCGAAAUGGAAACGCGUCUCUCUCCUAAGGAGAAGACUGCGGGUUCGAGUCCCGUACGGAACG [C5G U13A U19A C30U], the yeast fitness amounted to 0.573. GUUCCGUUGGAGUAAUGGUAACGCCUCUCCCUCCUAAGGAGAAAACUGCGGGUUCGGGUCCCGUACGGAACG [C11A G25C G44A A57G]: the yeast fitness is at most 0.5. Consider GUUCCGUUGGCGUAUUGGUAACGCAUCUCCCUCCUAAGGAGAACACUGCGGGUUCGAGUCCCGUACUGAACG [A15U G25A G44C G67U], for which the yeast fitness worked out at 0.522. GUUCCGGUGGCGUAAUGGUACCGCGUCUCCCUCCUAAGGAGAAGACUGCGGGUUCAAGUCCCGUACGGAACG [U7G A21C G56A]: the yeast fitness is at most 0.5.

GUUCCAUUGGCGUAAUGGUACCGCGUCUCCCUCUUAAGGAGAAGACUGUGGGUUGGAGUCCUGUACGGAACG [G6A A21C C34U C49U C55G C62U]: the yeast fitness is at most 0.5. On to GUUCUGUUGGCGUGAUGGUAACGCGUCUCCCUUCUAAGGAGAAGACUGCCGGUUUGGGUCCCGUACGGAACG [C5U A14G C33U G50C C55U A57G], for which the yeast fitness is at most 0.5.
